According to PubChem BioAssay AID1885 (Broad Institute, 2009):
The campaign covered roughly 300,000 compounds. About 4,400 (1.5%) were called active. The sample holds actives, similar compounds and a random draw of the others, so the mix is not that of the screen. Unmarked numbers belong to inactive results.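 How the source made its calls: active means mean inhibition across valid replicates above about 55% (limit read from the data); inconclusive means mean below that limit but half or more replicates reach it; inactive means mean below it, under half of replicates reach it.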

Experiment: Trypanosoma cruzi replication blockers in host cells – luminescence, NIH3T3 host cells, primary screen (AID 1885);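 further: signal also drops with host cell toxicity which is not excluded here; 0% = plate median of DMSO wells and 100% = zero luminescence signal; higher percent means less beta-gal luminescence so fewer parasites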
Settings: T. cruzi beta-gal in NIH3T3, luminescence, 90 h; stronger effect = higher value; concentration not given here
Method in brief: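 Read-out: Parasite load inhibition, % | Test system: Mouse NIH/3T3 fibroblasts infected with β-gal-expressing T. cruzi Tulahuen C4 | Amount: 5,000 cells/well | Medium: DMEM, 2% fetal bovine serum | Signal: GalScreen β-gal luminescence, detergent lysis, 60 min | Timing: 3 h attach, ≥90 h co-culture | Also added: Tulahuen C4 trypomastigotes, 5000/well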

Structure (SMILES)	inhibition
O=C(CCCN1C(=O)/C(=C\c2ccco2)SC1=S)Nc1cccc2ccccc12	-4.25%
O=C(Cn1cnc2c(cnn2-c2ccccc2)c1=O)NCc1ccccc1	-38.8%
COc1ccc(C(=O)C2CCCN(Cc3ccc4nonc4c3)C2)c(C)c1 (configuration not stated)	20%
CCn1c2c(c3ccc(OC)cc31)CCCC2=O	-5.03%
COC(=O)c1cc(-c2cccs2)nc2ccccc12	5.51%
COc1cccc(NC(=O)CN(C)C(=O)CSC(=S)N2CCCC2)c1	-6.94%
N#CCCN(C(=O)COC(=O)c1ccc(S(=O)(=O)N2CCCCCC2)cc1)c1ccccc1	-2.09%
CC(=O)Nc1nc2ccccc2n1Cc1ccc(C)cc1	79.7% (active)
COc1ccc(CN2CCCC(C(=O)N3CCCCC3)C2)cc1 (configuration not stated)	27.2%
CCCCCCc1cc2cc(-c3nnc(-c4ccccc4)o3)c(=O)oc2cc1O	0.529%
CCc1c(C)nc2c(-c3ccccc3)c(C)nn2c1Nc1ccc(NC(C)=O)cc1	54.5% (active)
CCN(C(=O)CSc1nnnn1-c1ccccc1OC)C1CCS(=O)(=O)C1 (configuration not stated)	-11.8%
CN1CCN(c2ccc(S(=O)(=O)N3CCCCC3)cc2NC(=O)Cc2ccccc2F)CC1	45.1%
Cc1ccc(-c2c(C)n([O-])c3c([n+]2=O)CCC3)cc1	-4.48%
O=C(CN1CCN(S(=O)(=O)c2ccc(Br)cc2)CC1)Nc1ccccc1C(=O)c1ccccc1	56% (active)
Cc1cc(C)c2nc(-c3ccco3)cc(C(=O)O)c2c1	-8.53%
CN(C)CCCN(C(=O)c1ccc(S(=O)(=O)N2CCCCCC2)cc1)c1nc2ccc(Br)cc2s1	23.2%
COc1ccccc1NS(=O)(=O)c1ccc(C(=O)N2CCN(c3ccccc3O)CC2)cc1	0.881%
Cc1cccc(-n2ncc(C#N)c2-n2cccc2)c1	-8.8%
CCC(=O)Nc1ccc(C(=O)Nc2cccc(OC)c2)cc1	-19%
CC(C)c1nc(SCC(=O)NC(=O)NC(C)(C)C)n[nH]1	-2.85%
O=C(Nc1ccc(Sc2ccc(Br)cc2)cc1)c1ccco1	-17.4%
CCOc1ccc(C(=O)NCC(=O)N2CCCCCCC2)cc1OCC	17.5%
CN1CCN(NC(=O)c2ccc(S(=O)(=O)N3CCCCCC3)cc2)CC1	68.3% (active)

Structure (SMILES)	inhibition
Cc1cccc(-n2ncc(Cl)c(Cl)c2=O)c1	65.8% (active)
O=C(Cc1c(F)cccc1Cl)Nc1ncc([N+](=O)[O-])s1	50.4%
COc1ccc(NC(=S)NCCN2CCC(C)CC2)cc1	-11.2%
COC(=O)c1[nH]c2cccc(C)c2c1NC(=O)CN1CCCc2ccccc21	4.45%
CCOc1ccc(NC(=O)CN(C)C(=O)c2c(C)noc2C)cc1OCC	0.476%
COc1ccc(-c2nc(CCNC(=O)c3ccc(Br)o3)cs2)cc1	9.33%
Nn1c(SCc2ccccc2)nnc1C1CCCCC1	2.33%
CCOc1cnc(C(=O)NNC(=O)c2ccccc2Br)o1	-24%
Clc1ccc(C[n+]2cc(-c3ccccc3)n3c2CCC3)cc1	27.8%
N#Cc1c(/N=C/N2CCCC2)oc(-c2ccccc2)c1-c1ccccc1	37.2%
COc1ccc(C(=O)COC(=O)COc2ccc(C)c(C)c2)cc1	4.19%
CCc1ccc2nc(N(CCCN(C)C)C(=O)c3ccc4c(c3)OCCO4)sc2c1	55.2% (active)
Cn1nc([N+](=O)[O-])nc1Sc1ccc(C(C)(C)C)cc1	27%
COC(=O)c1[nH]c2ccccc2c1NC(=O)CN1CCCc2ccccc21	67.6% (active)
Cc1cc(Nc2cc(N3CCN(C)CC3)nc(Sc3ccc(NC(=O)C4CC4)cc3)n2)n[nH]1	26.9%
CCn1c(SCc2ccccc2)nc2cc(OC)c(OC)cc2c1=O	18.8%
COc1ccc(CNC(=O)C2CCN(C(=O)c3ccccc3)CC2)cc1	-1.19%
Cc1cc(OCCCN2CCN(Cc3ccccc3)CC2)ccc1[N+](=O)[O-]	55.7% (active)
COc1c(C)c2c(c(O)c1C/C=C(\C)CCC(=O)O)C(=O)OC2	62.2% (active)
CCC(=O)/C(=C(/O)c1ccccc1)c1nc2ccccc2[nH]1	3.53%
COc1ccc(NC(=O)CN(C)C(=O)CC2CCCCC2)cc1	-3.55%
COc1ccc(CNC(=O)CNC(=O)c2sc3ccccc3c2Cl)cc1OC	13.1%
O=C(Nc1ccc(-c2csc(Nc3cccc(C(F)(F)F)c3)n2)cc1)c1cccc(C(F)(F)F)c1	58.5% (active)
